Laboratory results published in ChEMBL document CHEMBL1125809, “Preparation and anticonvulsant activity of a series of functionalized alpha-heteroatom-substituted amino acids” (J Med Chem, 1991).
Where “and” joins values, the source holds several entries; their conditions need not be identical. Identical values can stand only once.

Assays:
[1] = tested on: Mus musculus; assay: Concentration required to prevent seizures upon intraperitoneal administration in mice in MES (maximal electroshock seizure) test.; format: functional
Method in brief: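 Male CF-1 mice dosed ip with compound in 30% PEG 400 (one compound in acacia). Pilot groups of 4 mice per dose tested at 0.5, 1 and 4 h for protection against maximal electroshock seizures.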

[2] = (§1) Neurotoxic dose (TD50) from horizontal screen in mice; format: toxicity, organism-based; conditions: mouse, in vivo
Method in brief: (§2)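 Male CF-1 mice, ip dosing in 30% PEG 400 unless otherwise noted. Trained mice are placed on a 13 × 13 cm no. 4 mesh wire screen on a vertical rod, which is rotated 180°. Impairment is scored as failure to climb to the top within 1 min. TD50 comes from a dose-response at the time of peak anticonvulsant activity, with 3–4 doses and 12 mice/dose. Some entries used the rotorod instead.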

[3] = organism: Mus musculus; assay: as §1; format: toxicity, organism-based; conditions: in vivo; method in brief: as §2
[4] = Mus musculus, ip, read-out: ED50

Compound	ED50 [1, 4] [mg/kg]	also measured
CC(=O)NC(C(=O)NCc1ccccc1)N(C)C (stereo unspecified)	45.3	–
CC(=O)NC(NO)C(=O)NCc1ccccc1 (stereo unspecified)	100	–
CC(=O)NC(C(=O)NCc1ccccc1)N(C)O (stereo unspecified)	30	–
CC(=O)NC(C(=O)NCc1ccccc1)[N+](C)(C)C.F[B-](F)(F)F (stereo unspecified)	> 100	–
CC(=O)NC(N)C(=O)NCc1ccccc1 (stereo unspecified)	65.1	–
CC(=O)NC(NC(=O)C(F)(F)F)C(=O)NCc1ccccc1 (stereo unspecified)	> 300	–
CSC(NC(C)=O)C(=O)NCc1ccccc1 (stereo unspecified)	> 100	–
CON(C)C(NC(C)=O)C(=O)NCc1ccccc1 (stereo unspecified)	6.7	TD50 [2]: 50.5 mg/kg
CONC(NC(C)=O)C(=O)NCc1ccccc1 (stereo unspecified)	6.2	TD50 [2]: 46 mg/kg
CC[S+]([O-])C(NC(C)=O)C(=O)NCc1ccccc1 (stereo unspecified)	> 100	–
CC(=O)NC(C(=O)NCc1ccccc1)N1CCCO1 (stereo unspecified)	31.4	–
CC(=O)NC(Sc1ccccc1)C(=O)NCc1ccccc1 (stereo unspecified)	> 300	–
CC(=O)NC(O)C(=O)NCc1ccccc1 (stereo unspecified)	80.1	–
COC(NC(C)=O)C(=O)NCc1ccccc1 (stereo unspecified)	–	TD50 [3]: > 100 mg/kg and < 300 mg/kg
CCS(=O)(=O)C(NC(C)=O)C(=O)NCc1ccccc1 (stereo unspecified)	> 100	–
CC(=O)NC(NNC(=O)OCc1ccccc1)C(=O)NCc1ccccc1 (stereo unspecified)	55.6	–
CC(=O)NC(Nc1ccccc1)C(=O)NCc1ccccc1 (stereo unspecified)	> 300	–
CC(=O)NC(NNc1ccccc1)C(=O)NCc1ccccc1 (stereo unspecified)	100	–
CCOC(NC(C)=O)C(=O)NCc1ccccc1 (stereo unspecified)	62	TD50 [2]: > 112 mg/kg
CC(=O)NC(C(=O)NCc1ccccc1)c1ccco1 (stereo unspecified)	–	TD50 [2]: 40 mg/kg
CC(=O)NC(Nc1cc[nH]n1)C(=O)NCc1ccccc1 (stereo unspecified)	100	–
CC(=O)NC(NC(C)=O)C(=O)NCc1ccccc1	–	ED50 [1]: <300 mg/kg and >100 mg/kg
CC(=O)NC(Oc1ccccc1)C(=O)NCc1ccccc1 (stereo unspecified)	> 100	–
